A selection: hits, their analogues and other compounds. The true share with any hit is near 4.4%.
AHR activator: human AHR activation | P35869 | AHR-responsive luciferase reporter cells, luminescence | activation, % at 5 µM | actives 2.5% (n = 320,000) | AID 2796; in the data active = activation above about 47%;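 also: 0% = vehicle wells and 100% = reference agonist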
Tb MetRS inh: blocks T. brucei methionyl-tRNA synthetase activity | actives 0.4% (n = 360,000) | AID 624268 | purified T. brucei MetRS, ATP depletion, Kinase-Glo luminescence | inhibition, % at 11.9 µM;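 active = inhibition above a per-plate cutoff of the control wells' mean inhibition plus 3 SD, cut at about 5.5% in these data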;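 also: 0% = DMSO wells median and 100% = median of wells with control inhibitor compound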
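Material: parasite MetRS enzyme / Replication: singlicate, one well per compound / Signal: luminescence of leftover ATP / Schedule: 2 h aminoacylation at 25 °C after 15 min preincubation / Medium: HEPES-MgCl2-KCl buffer plus DTT, spermine, BSA, pyrophosphatase / Doses: 11.9 µM single point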
MsrA inh: bovine MsrA inhibition. purified bovine MsrA, absorbance read-out. inhibition, % at 15.5 µM. actives 0.75% (n = 360,000). AID 651718; in the data active = inhibition above about 4.5%;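 also: 0% = vehicle wells with enzyme and 100% = reference inhibitor wells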
HTR2A ag: mouse HTR2A agonism via beta-arrestin recruitment; P35363; CHO-K1 mHTR2A beta-arrestin complementation, luminescence; percent of 30 µM serotonin response; activation, % at 7.6 µM; actives 0.66% (n = 360,000); AID 624169;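 active = activation above a run cutoff, the mean activation of all tested compounds plus 3 SD, cut at about 14% in these data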;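 also: 0% = plate median of compound wells and 100% = 30 µM serotonin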
Target sequence (P35363 whole entry, looked up): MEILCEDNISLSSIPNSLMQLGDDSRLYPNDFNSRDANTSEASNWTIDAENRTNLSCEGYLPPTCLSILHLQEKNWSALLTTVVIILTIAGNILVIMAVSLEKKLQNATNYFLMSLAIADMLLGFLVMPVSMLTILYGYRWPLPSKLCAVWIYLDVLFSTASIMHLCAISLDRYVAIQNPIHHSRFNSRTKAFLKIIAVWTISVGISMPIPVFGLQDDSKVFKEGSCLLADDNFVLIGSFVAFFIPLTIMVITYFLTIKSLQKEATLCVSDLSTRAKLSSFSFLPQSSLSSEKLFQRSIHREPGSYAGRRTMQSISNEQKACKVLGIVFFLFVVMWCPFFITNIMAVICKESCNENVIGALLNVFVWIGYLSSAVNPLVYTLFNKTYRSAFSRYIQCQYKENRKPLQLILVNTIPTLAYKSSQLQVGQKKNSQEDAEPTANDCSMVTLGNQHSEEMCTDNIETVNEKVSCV
AI-2 QS mod: Vibrio harveyi AI-2 quorum sensing modulation; Vibrio harveyi JMH597 AI-2 luminescence/OD600 ratio, 9 h; stronger effect = lower value; strain lacks LuxN and CqsS sensors; 0 = neutral-control median; activity change, % at 7.5 µM; actives 0.4% (n = 300,000); AID 2094; in the data active = activity change below about -75%, passing the limit was not always enough;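 also: luminescence divided by OD600 gain over 9 h not by final OD600 alone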
MsrA act: activates bovine MsrA enzyme; purified bovine MsrA, absorbance read-out; activation, % at 10.6 µM; actives 0.3% (n = 360,000); in the data active = activation above about 7.5%;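 also: 0% = vehicle and 100% = reference activator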
* hit, by the source's call; x = no result given.

SMILES | AHR activator | Tb MetRS inh | MsrA inh | HTR2A ag | AI-2 QS mod | MsrA act
CC(O)(C#CCN1CCCCCC1)c1ccccc1 (centres undefined) | 66* | 1 | 1 | 1 | 3 | -4
O=C(NCc1ccccc1)[C@@H]1CCCN1C(=O)[C@H]1CCCN1C(=O)c1ccccc1 | x | x | 0 | x | x | x
Cc1cc2nc(N3CCN(C(=O)c4ccco4)CC3)sc2cc1C | -7 | 0 | 0 | 7 | 58 | 1
C=CCN=C1NC(c2cccc(F)c2)C(C(=O)OC)=C(C)N1C (centres undefined) | x | x | 1 | x | x | x
Cc1ccccc1-n1c(SCC(=O)Nc2ccccc2Cl)nc2n[nH]c(C)c2c1=N | 62* | 0 | 0 | 0 | 19 | -5
COc1ccc(/C=C/C(=O)O)cc1 | 1 | -2 | 0 | 6 | x | -1
O=C(c1cnc(Cc2c[nH]c3ccccc23)c(I)c1)N1CCCCC1 | x | 1 | -1 | -2 | x | 0
CCOC(=O)c1csc(N)n1 | 0 | 0 | -3 | 3 | 24 | -4
COc1ccc(N=C2C(=Nc3ccc(OC)cc3)N(c3ccc(OC)cc3)C(=S)N2C)cc1 | -2 | 0 | x | 0 | 20 | -2
COc1cccc(CN2CCN(Cc3cc(OC)c(OC)c(OC)c3)CC2)c1OC | x | 0 | -1 | 0 | 1 | 3
O=C(NCc1ccccc1)c1c[nH]c2cc3c(cc2c1=O)OCCO3 | 77* | -2 | 0 | 0 | 10 | -15
O=C1CC(SCc2nc3ccccc3[nH]2)C(=O)N1c1ccc(F)cc1 (centres undefined) | 19 | 2 | 0 | -4 | 26 | -4
O=C1N/C(=C\c2ccc(O)cc2)C(=O)c2ccccc21 | 5 | 7.8* | x | 10 | 25 | -4
CC(=O)Nc1ccc(-c2cc(N)n(-c3ccccc3)n2)cc1 | 72* | -1 | 2 | 3 | -3 | -6
CCOC(=O)N1CCN(C(=O)c2cc3cc(F)ccc3[nH]2)CC1 | 58* | 0 | -1 | 1 | -1 | -3
Nc1[nH]c(C(=O)c2ccccc2)c(-c2cccc3ccccc23)c1C(=O)c1ccc(Br)cc1 | x | x | 0 | x | x | x
Cc1snc2sc(C(=O)c3ccc(Br)cc3)c(N)c12 | -4 | -1 | 1 | 9 | -2 | -4
CCc1cc2c(=O)c(-c3nc(C)cs3)coc2cc1O | 60* | 0 | 0 | 5 | 24 | -1
Cc1ccc2[nH]c(=O)c3cc(C(=O)N4CCN(C(=O)c5ccco5)CC4)sc3c2c1 | 78* | -1 | -1 | -1 | 34 | -6
Cc1cccc(C)c1NC(=O)c1c[nH]c2ccccc12 | 55* | 1 | 0 | 3 | 2 | -1
O=C(N/N=C\c1cccs1)c1sccc1-n1cccc1 | 67* | 0 | 4 | 4 | 5 | -6
Nc1ccn([C@@H]2O[C@H](C(=O)N[C@H](Cc3ccccc3)C(=O)N3CCC(F)(F)CC3)[C@@H](O)[C@H]2O)c(=O)n1 | x | x | -1 | x | x | x
O=[N+]([O-])c1ccc(O)c(/C=N\N=C2c3ccccc3-c3ccccc32)c1 | 47* | 0 | 1 | 0 | 18 | -1
C[C@@H]1C=C(C(=O)NCc2ccccc2)O[C@H](OCc2ccc(CO)cc2)C1 | -3 | 0 | 1 | 0 | 25 | -1
CCCN1CCN(C(=O)C2CCN(S(=O)(=O)c3ccc4c(c3)NC(=O)C(C)S4)CC2)CC1 (centres undefined) | 0 | 0 | 0 | 0 | 21 | -1
SMILES | AHR activator | Tb MetRS inh | MsrA inh | HTR2A ag | AI-2 QS mod | MsrA act
Nn1c(SCC(=O)Nc2nccs2)nnc1-c1cccnc1 | 9 | 0 | 0 | 7 | x | -10
COc1ccc(CNC(=O)CN(C(=O)CCC(=O)Nc2ccccn2)c2cccc(C)c2C)cc1 | 1 | 0 | 0 | 7 | x | -3
c1ccc2nc(SCc3cn4ccccc4n3)cnc2c1 | 13 | 0 | 0 | -1 | -69 | -5
CC1CCN(C(=O)c2[nH]cnc2C(=O)N(C)CCO)CC1 | x | x | 2 | x | x | x
CCOc1ccc(C(=O)Nc2c(C(N)=O)oc3ccccc23)cc1 | 46 | -1 | 0 | 3 | 28 | -7
CCOC(=O)c1sc(N/N=C/c2cccc(C)c2)nc1C | 98* | 0 | 0 | -1 | 24 | -4
O=C1COc2ccc(-c3csc(NCC4CCCO4)n3)cc2N1 (centres undefined) | 77* | 0 | 1 | 0 | 23 | -3
CCC(=O)Nc1cc2nn(-c3ccccc3)nc2cc1Cl | 51* | 0 | -1 | -1 | 20 | -1
CC1(C)C/C(=N\NC(=S)Nc2ccccc2F)c2cc(O)ccc2O1 | 60* | 0 | 1 | -3 | 6 | -4
COc1ccc(S(=O)(=O)N2CCOCC2)cc1NC(=O)CN1C(=O)NC2(CCC(C)CC2)C1=O (centres undefined) | x | 0 | 3 | -2 | x | -5
CCN1CCCC1CNC(=O)c1cc2c(-c3ccc(Cl)cc3)nn(C)c2s1 (centres undefined) | 59* | 0 | x | 7 | -2 | -1
COc1ccc(NC(=O)[C@@H]2[C@@H]3C(=O)N(C4CCCCC4)C(=O)[C@@H]3C3c4ccccc4C=CN32)cc1 (some centres undefined) | 90* | -1 | 3 | -1 | -2 | -5
CCOC(=O)c1cnc2nc(NCc3ccc(OCc4ccccc4)cc3)[nH]n2c1=O | 2 | -1 | 0 | -4 | 26 | -3
c1ccc2nc(-c3ccc4c(c3)OCO4)ccc2c1 | 65* | -1 | 2 | 2 | 29 | 0
COc1cccc(Nc2nc(-c3ccc4c(c3)OCCO4)cs2)c1 | 72* | -1 | 0 | 5 | 39 | -5
Nc1[nH]c(C(=O)c2ccccc2)c(-c2cccc3ccccc23)c1C(=O)NCc1ccc(F)c(F)c1 | x | x | 0 | x | x | x
COc1cccc(C(NC(C)=O)c2nc(-c3cccc(C(=O)O)c3)cs2)c1 (centres undefined) | x | 0 | 2 | -1 | x | -1
O=C(O)c1cccc2c(-c3ccccc3)c(-c3ccccc3)[nH]c12 | 0 | 0 | 1 | 0 | 14 | -11
Cn1ncc(Cl)c1C(=O)Nc1ccc(CN2CCCCC2)cc1 | 76* | 0 | 1 | -9 | 6 | -4
Cc1ccc(NC(=S)N/N=C/c2c(C)[nH]c3ccccc23)cc1 | 75* | 0 | 2 | 1 | 30 | -5
CC(=O)c1c(C)[nH]c(C(=O)Nc2cc(F)ccc2C)c1C | 58* | 1 | 1 | -3 | 16 | -3
Cc1cc(C(F)(F)F)nc(Nc2nc(C)c3ccccc3n2)n1 | 58* | 0 | 2 | -4 | -4 | -3
COc1cc2c(cc1NC(=O)Nc1ccccc1)oc1ccccc12 | 48* | 1 | 3 | -4 | 10 | -2
S=C(SCc1c(Cl)cccc1Cl)N1CCSCC1 | x | x | 0 | x | x | x

Screening data deposited in PubChem BioAssay by several laboratories.
